Assay [1] deals with T1, Monoglyceride lipase (Homo sapiens, UniProt Q99685).
T1 sequence (Q99685 whole entry): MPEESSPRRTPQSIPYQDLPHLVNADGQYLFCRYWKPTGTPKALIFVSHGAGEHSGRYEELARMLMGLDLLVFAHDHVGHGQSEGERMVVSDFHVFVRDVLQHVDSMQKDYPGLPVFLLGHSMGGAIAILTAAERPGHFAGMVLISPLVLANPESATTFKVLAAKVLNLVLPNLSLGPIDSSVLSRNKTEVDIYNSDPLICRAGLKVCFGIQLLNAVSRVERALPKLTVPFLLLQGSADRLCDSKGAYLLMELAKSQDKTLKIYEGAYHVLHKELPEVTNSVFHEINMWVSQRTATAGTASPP
The assay is described as follows: Inhibition of human MGL activity using [3H]2-oleoylglycerol substrate by liquid scintillation counting. An outline of the steps:
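Recombinant human MGL was used, and inhibition was expressed as pIC50.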

The target of assay [2] is Monoglyceride lipase (Homo sapiens, UniProt Q99685, C242A). The assay is described as follows: Inhibition of human MGL C242A mutant using [3H]2-oleoylglycerol substrate.
Assay [3] concerns the target T2, Monoglyceride lipase (Homo sapiens) (UniProt Q99685).
T2 sequence (whole entry): T1 sequence (Q99685 whole entry)
Put plainly: Inhibition of human MGL activity using [3H]2-oleoylglycerol substrate at 33.3 nM measured upto 1 hr by high dilution reversibility assay. An outline of the steps: (§1)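 Recombinant human MGL preincubated with inhibitor at 30, 10 or 3 μM, then diluted 300-fold before substrate addition, giving 100, 33.3 and 10 nM during the activity read. Activity was followed up to 1 h postdilution and compared with a DMSO-preincubated control.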

The target in assay [4] is T2, Monoglyceride lipase (Homo sapiens). The assay is described as follows: Inhibition of human MGL activity using [3H]2-oleoylglycerol substrate at 10 nM measured upto 1 hr by high dilution reversibility assay. An outline of the steps: as §1
Assay [5] shares this target. Put plainly: Inhibition of human MGL activity using [3H]2-oleoylglycerol substrate at 100 nM measured upto 1 hr by high dilution reversibility assay. An outline of the steps:
as §1

The target of assay [6] is T3, Fatty-acid amide hydrolase 1 (Homo sapiens, UniProt O00519).
T3 sequence (O00519 whole entry): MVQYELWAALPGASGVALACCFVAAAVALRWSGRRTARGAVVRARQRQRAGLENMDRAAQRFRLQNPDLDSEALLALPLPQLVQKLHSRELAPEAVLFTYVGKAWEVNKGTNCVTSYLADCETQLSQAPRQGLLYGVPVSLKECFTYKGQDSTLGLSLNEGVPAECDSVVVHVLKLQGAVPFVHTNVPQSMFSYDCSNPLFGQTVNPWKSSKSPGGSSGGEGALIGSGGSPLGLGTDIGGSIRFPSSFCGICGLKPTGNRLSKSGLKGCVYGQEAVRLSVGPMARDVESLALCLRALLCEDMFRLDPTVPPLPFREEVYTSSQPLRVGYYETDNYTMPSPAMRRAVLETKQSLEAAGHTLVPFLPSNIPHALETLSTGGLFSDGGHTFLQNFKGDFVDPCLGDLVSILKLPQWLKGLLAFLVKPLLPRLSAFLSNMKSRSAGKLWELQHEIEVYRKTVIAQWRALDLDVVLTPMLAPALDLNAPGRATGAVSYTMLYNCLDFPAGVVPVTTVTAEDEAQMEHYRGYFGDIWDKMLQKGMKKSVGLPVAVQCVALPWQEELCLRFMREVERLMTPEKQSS
Put plainly: Inhibition of human recombinant FAAH-maltose binding protein.

Assay [7] deals with T2, Monoglyceride lipase (Homo sapiens). Put plainly: Inhibition of human MGL activity using [3H]2-oleoylglycerol substrate at 10 uM by liquid scintillation counting. An outline of the steps: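 Single-point screen on recombinant human MGL at 10 μM, with a parallel screen at 100 μM.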
The target in assay [8] is T4, Aldehyde dehydrogenase, mitochondrial (Rattus norvegicus, UniProt P11884).
T4 sequence (P11884 whole entry): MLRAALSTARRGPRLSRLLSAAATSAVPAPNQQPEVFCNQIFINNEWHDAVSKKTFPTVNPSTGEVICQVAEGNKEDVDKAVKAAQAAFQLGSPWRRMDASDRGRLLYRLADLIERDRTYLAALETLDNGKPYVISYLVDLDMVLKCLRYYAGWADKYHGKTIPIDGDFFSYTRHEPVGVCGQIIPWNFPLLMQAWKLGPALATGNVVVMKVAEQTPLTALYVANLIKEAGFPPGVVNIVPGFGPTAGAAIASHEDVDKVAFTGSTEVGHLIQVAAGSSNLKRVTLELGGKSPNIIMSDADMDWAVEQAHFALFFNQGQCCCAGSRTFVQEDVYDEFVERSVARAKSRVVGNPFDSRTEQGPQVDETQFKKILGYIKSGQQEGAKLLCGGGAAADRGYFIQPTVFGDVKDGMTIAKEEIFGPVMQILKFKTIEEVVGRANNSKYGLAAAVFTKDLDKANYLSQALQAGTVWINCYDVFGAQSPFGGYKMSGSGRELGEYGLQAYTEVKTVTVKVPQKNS
Put plainly: Inhibition of recombinant rat ALDH activity in liver mitochondria.

Assay [9] has as its target T2, Monoglyceride lipase (Homo sapiens). Put plainly: Inhibition of human MGL activity using [3H]2-oleoylglycerol substrate assessed as reversible enzyme activity in presence of 1,4-dithio-DL-threitol. An outline of the steps: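 Recombinant human MGL incubated with inhibitor to allow disulfide bond formation. DTT (10^-2 M) was then added before substrate addition and the MGL activity read.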

The target in assay [10] is Monoglyceride lipase (Homo sapiens, UniProt Q99685, C208A). Put plainly: Inhibition of human MGL C208A mutant using [3H]2-oleoylglycerol substrate.
Assay [11] has as its system T5, Monoglyceride lipase (Homo sapiens), Q99685 [C208A,C242A].
T5 sequence (whole entry): T1 sequence (Q99685 whole entry) with C208A, C242A
Put plainly: Inhibition of human MGL C208A/C242A double mutant using [3H]2-oleoylglycerol substrate.

Where a chain is given by its changes, count along the chain named. pIC50: −log10 of the molar value. Active and inactive are the calls of the source. The rule behind the calls is not given here.

Sequence of Monoglyceride lipase (Homo sapiens, UniProt Q99685, C242A) (Q99685 whole entry C242A): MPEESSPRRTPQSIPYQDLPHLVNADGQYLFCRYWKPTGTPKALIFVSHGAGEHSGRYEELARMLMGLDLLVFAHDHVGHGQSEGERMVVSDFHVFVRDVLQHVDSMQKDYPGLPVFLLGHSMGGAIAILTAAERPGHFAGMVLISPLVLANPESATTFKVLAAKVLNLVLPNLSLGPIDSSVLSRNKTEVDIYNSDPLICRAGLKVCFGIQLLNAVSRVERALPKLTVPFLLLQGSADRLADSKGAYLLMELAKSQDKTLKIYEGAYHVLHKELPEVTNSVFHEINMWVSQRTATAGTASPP
Sequence of Monoglyceride lipase (Homo sapiens, UniProt Q99685, C208A) (Q99685 whole entry C208A): as the sequence (Q99685 whole entry C242A) above, with C208A, A242C counted along it

In the case of `CN1CCN(C(=S)SSC(=S)N2CCN(C)CC2)CC1`, the pIC50 on Monoglyceride lipase [1] is 6.96; on Monoglyceride lipase [2], 6.52; in assay [6] it was 3.70; in [8], 4.80; against Monoglyceride lipase [10] it was 5.08. Further, the result in assay [3], in assay [4], in [5] and in assay [9] was Active. For the same molecule, in assay [7], the inhibition was over 50%. In [11], the result was inactive.

As a reminder, the pIC50 is the IC50 on a negative log10 scale, so that one unit is a factor of ten. By inhibition is commonly meant the relative decrease from the control value, in per cent. A low value points to little suppression.

These data come from ChEMBL document CHEMBL1154683, “Bis(dialkylaminethiocarbonyl)disulfides as potent and selective monoglyceride lipase inhibitors” (J Med Chem, 2009).
